# According to ChEMBL document CHEMBL1806372, “Cytotoxic ring A-modified steroid analogues derived from Grundmann's ketone” (Eur J Med Chem, 2011):
# Activity calls are given as the source filed them. The calls are words filed in the database; no cut-off is given here.
# Key:
# [1] = system: Streptococcus entericus; test: Antibacterial activity against Streptococcus entericus assessed as zone of inhibition at 5 uL and 32 degC after 36 hrs by disk diffusion method; type: functional
# How it was run: (§1)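 Disc diffusion on AC agar, each strain spread evenly over the medium; test compounds given as 1% (w/v) DMSO solutions. Plates covered and incubated 36 h at 32 °C, then the diameter of the zone of inhibited growth measured in mm. Tetracycline served as antibacterial reference.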
# [2] = system: Nakaseomyces glabratus; test: Antifungal activity against Candida glabrata assessed as zone of inhibition at 5 uL and 28 degC after 36 hrs by disk diffusion method; type: functional
# How it was run: (§2)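 Agar disc diffusion with the test compound applied as a 1% (w/v) DMSO solution. Yeasts were grown on AC agar and Aspergillus niger on potato dextrose broth agar, each strain spread evenly. Plates were covered and kept 36 h at 28 °C, and the inhibition zone diameter was read in mm. Clotrimazole served as reference.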
# [3] = system: HL-60; test: Cytotoxicity against human HL60 cells after 24 hrs by MTT assay; type: functional, cell-based; conditions: HL-60, 24 h
# How it was run: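 HL-60 cells kept in RPMI 1640 with 10% FBS, no antibiotics, 37 °C, humidified 5% CO2. Cells (9 × 10^5 cells/mL) exposed to compound in 96-well plates for 24 h at 37 °C. MTT in PBS (5 mg/mL) added for 2 h, then DMSO, shaken 1 h and read photometrically. IC50 determined; cisplatin reference.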
# [4] = Antifungal activity against Hyphopichia burtonii assessed as zone of inhibition at 5 uL and 28 degC after 36 hrs by disk diffusion method; type: functional; how it was run: as §2
# [5] = system: Aspergillus niger; test: Antifungal activity against Aspergillus niger assessed as zone of inhibition at 5 uL and 28 degC after 36 hrs by disk diffusion method; type: functional; how it was run: as §2
# [6] = system: Burkholderia gladioli; test: (§3) Antibacterial activity against Pseudomonas antimicrobica assessed as zone of inhibition at 5 uL and 32 degC after 36 hrs by disk diffusion method; type: functional; how it was run: as §1
# [7] = system: Escherichia coli; test: Antibacterial activity against Escherichia coli assessed as zone of inhibition at 5 uL and 32 degC after 36 hrs by disk diffusion method; type: functional; how it was run: as §1
# [8] = system: Yarrowia lipolytica; test: Antifungal activity against Yarrowia lipolytica assessed as zone of inhibition at 5 uL and 28 degC after 36 hrs by disk diffusion method; type: functional; how it was run: as §2
# [9] = system: Staphylococcus equorum; test: Antibacterial activity against Staphylococcus equorum assessed as zone of inhibition at 5 uL and 32 degC after 36 hrs at by disk diffusion method; type: functional; how it was run: as §1
# [10] = as §3; type: functional, Burkholderia gladioli; how it was run: as §1
Structure (SMILES),diameter of the inhibition zone (DIZ) [1],diameter of the inhibition zone (DIZ) [2],IC50 [3] [µM],diameter of the inhibition zone (DIZ) [4],diameter of the inhibition zone (DIZ) [5],diameter of the inhibition zone (DIZ) [6],diameter of the inhibition zone (DIZ) [7],diameter of the inhibition zone (DIZ) [8],diameter of the inhibition zone (DIZ) [9],inhibition zone (IZ) [4] [mm],diameter of the inhibition zone (DIZ) [10] [mm]
CC(C)=CCCC1=CCn2c(=O)ccc(=O)n2C1,inactive,inactive,41,inactive,inactive,inactive,inactive,inactive,inactive,–,–
C=CC1=CCC[C@]2(C)[C@@H]([C@H](C)CCCC(C)C)CC[C@@H]12,9 mm,inactive,> 100,inactive,inactive,inactive,inactive,inactive,10 mm,–,–
CC(C)CCC[C@@H](C)[C@H]1CC[C@H]2C3=CCn4c(=O)n(C)c(=O)n4[C@@H]3CC[C@]12C,inactive,inactive,13,inactive,inactive,inactive,inactive,inactive,10 mm,–,–
CC(C)CCC[C@@H](C)[C@H]1CC[C@H]2C(CCCCN3C(=O)C=CC3=O)CCC[C@]12C (mixture of isomers),12 mm,8 mm,14,–,inactive,–,10 mm,inactive,11 mm,9,9
